In ChEMBL document CHEMBL1177759, “Design and synthesis of disubstituted (4-piperidinyl)-piperazine derivatives as potent acetyl-CoA carboxylase inhibitors” (Bioorg Med Chem Lett, 2010):

Legend:
Acetyl-CoA carboxylase = Acetyl-CoA carboxylase (Homo sapiens, UniProt Q13085+O00763); assay: Inhibition of human ACC1/2-mediated malonyl-CoA synthesis; assay type: protein assay
How it was run: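 Partially purified human liver ACC enzymes; read-out is malonyl-CoA synthesis by ACC1/2; IC50 taken as mean of at least two independent experiments.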

[1] = Permeability by PAMPA method; assay type: ADME; details: read-out: permeability
How it was run: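 Parallel artificial membrane permeation at pH 6.2; effective permeability Pe reported in 10^-6 cm/s.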

[2] = Metabolic stability in human liver microsomes assessed as compound remaining after 15 mins; assay type: ADME, Microsome; details: read-out: Stability
How it was run: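 Compound at […] incubated 15 min at 37 °C with human liver microsomes at 1 mg protein/mL. Cofactors: 1.5 mM glucose-6-phosphate, 0.16 mM NADP, 1 U/mL G6P dehydrogenase. Buffer: 250 mM phosphate, 2.4 mM MgCl2, 69 mM KCl. Parent measured by LC-MS/MS; % remaining relative to 0 min.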

[3] = Inhibition of human ACC in HepG2 cells assessed as decrease in fatty acid synthesis by [14C]acetate incorporation assay; assay type: cell-based
How it was run: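 HepG2 cells; fatty acid synthesis followed as loss of [14C]acetate incorporation into cellular lipids; IC50 derived.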

Row | Compound | IC50 (Acetyl-CoA carboxylase) [nM] | further results
1 | CC(=O)N1CCC(C(=O)N2CCC(N3CCN(C(=O)c4cc(-c5ccccc5)nc(-c5ccc(O)cc5)c4)CC3)CC2)CC1 | 47 | –
2 | CC(=O)N1CCC(C(=O)N2CCC(N3CCN(C(=O)c4cc(-c5ccccc5)nc(-c5ccc6c(c5)c(C)c(C)n6C)c4)CC3)CC2)CC1 | 105 | –
3 | CC(=O)N1CCC(C(=O)N2CCC(N3CCN(C(=O)c4cc(-c5ccccc5)nc(-c5ccc6[nH]c(CN(C)C)c(C)c6c5)c4)CC3)CC2)CC1 | 8.4 | –
4 | CC(=O)N1CCC(C(=O)N2CCC(N3CCN(C(=O)c4cc(-c5ccc(C)cc5)nc(-c5ccc6[nH]ccc6c5)c4)CC3)CC2)CC1 | 30 | Papp [1]: 39.8 ×10⁻⁶ cm/s
5 | CC(=O)N1CCC(C(=O)N2CCC(N3CCN(C(=O)c4cc(-c5cccc(F)c5)nc(-c5ccc6[nH]ccc6c5)c4)CC3)CC2)CC1 | 33 | Papp [1]: 19.9 ×10⁻⁶ cm/s
6 | COc1ccc(-c2cc(C(=O)N3CCN(C4CCN(C(=O)C5CCN(C(C)=O)CC5)CC4)CC3)cc(-c3ccc4[nH]ccc4c3)n2)cc1 | 21 | Papp [1]: 21.5 ×10⁻⁶ cm/s
7 | CC(=O)N1CCC(C(=O)N2CCC(N3CCN(C(=O)c4cc(-c5ccccc5)nc(-c5ccc6[nH]ncc6c5)c4)CC3)CC2)CC1 | 42 | –
8 | CC(=O)N1CCC(C(=O)N2CCC(N3CCN(C(=O)c4cc(-c5ccccc5)nc(-c5ccc6c(c5)CC(=O)N6)c4)CC3)CC2)CC1 | 54 | –
9 | CC(=O)N1CCC(C(=O)N2CCC(N3CCN(C(=O)c4cc(-c5ccc(C(F)(F)F)cc5)nc(-c5ccc6[nH]ccc6c5)c4)CC3)CC2)CC1 | 72 | –
10 | CC(=O)N1CCC(C(=O)N2CCC(N3CCN(C(=O)c4cc(-c5ccccc5)nc(-c5ccc(CCCO)cc5)c4)CC3)CC2)CC1 | 70 | –
11 | CC(=O)N1CCC(C(=O)N2CCC(N3CCN(C(=O)c4cc(-c5ccccc5)nc(-c5ccc6c(ccn6C)c5)c4)CC3)CC2)CC1 | 69 | remaining at 0.25 h [2]: 85%
12 | CC(=O)N1CCC(C(=O)N2CCC(N3CCN(C(=O)c4cc(-c5ccccc5)nc(-c5ccc6cn[nH]c6c5)c4)CC3)CC2)CC1 | 57 | –
13 | CC(=O)N1CCC(C(=O)N2CCC(N3CCN(C(=O)c4cc(-c5cccc(C)c5)nc(-c5ccc6[nH]ccc6c5)c4)CC3)CC2)CC1 | 37 | Papp [1]: 28.1 ×10⁻⁶ cm/s
14 | CC(=O)N1CCC(C(=O)N2CCC(N3CCN(C(=O)c4cc(-c5ccccc5)nc(-c5ccc6c(c5)c(C)cn6C)c4)CC3)CC2)CC1 | 127 | –
15 | CCc1c(C)[nH]c2ccc(-c3cc(C(=O)N4CCN(C5CCN(C(=O)C6CCN(C(C)=O)CC6)CC5)CC4)cc(-c4ccccc4)n3)cc12 | 169 | –
16 | CC(=O)N1CCC(C(=O)N2CCC(N3CCN(C(=O)c4cc(-c5ccccc5)nc(-c5ccc6[nH]c(C)c(C)c6c5)c4)CC3)CC2)CC1 | 33 | remaining at 0.25 h [2]: 99%
17 | CC(=O)N1CCC(C(=O)N2CCC(N3CCN(C(=O)c4cc(-c5cccc(C(F)(F)F)c5)nc(-c5ccc6[nH]ccc6c5)c4)CC3)CC2)CC1 | 100 | –

Row | Compound | IC50 (Acetyl-CoA carboxylase) [nM] | further results
18 | COc1cccc(-c2cc(C(=O)N3CCN(C4CCN(C(=O)C5CCN(C(C)=O)CC5)CC4)CC3)cc(-c3ccc4[nH]ccc4c3)n2)c1 | 32 | –
19 | CC(=O)N1CCC(C(=O)N2CCC(N3CCN(C(=O)c4cc(-c5ccccc5)nc(-c5ccc(C(N)=O)cc5)c4)CC3)CC2)CC1 | 80 | –
20 | CC(=O)N1CCC(C(=O)N2CCC(N3CCN(C(=O)c4cc(-c5ccccc5)nc(-c5ccc(CCO)cc5)c4)CC3)CC2)CC1 | 27 | IC50 [3]: 1620 nM
21 | CC(=O)N1CCC(C(=O)N2CCC(N3CCN(C(=O)c4cc(-c5ccccc5)nc(-c5ccc(OCCO)cc5)c4)CC3)CC2)CC1 | 47 | –
22 | CC(=O)N1CCC(C(=O)N2CCC(N3CCN(C(=O)c4cc(-c5ccccc5)nc(-c5ccc(CO)cc5)c4)CC3)CC2)CC1 | 42 | –
23 | CC(=O)N1CCC(C(=O)N2CCC(N3CCN(C(=O)c4cc(-c5ccccc5)nc(-c5ccc6[nH]c(C)cc6c5)c4)CC3)CC2)CC1 | 59 | –
24 | COc1ccc(-c2cc(C(=O)N3CCN(C4CCN(C(=O)C5CCN(C(C)=O)CC5)CC4)CC3)cc(-c3ccc4[nH]ccc4c3)n2)cc1OC | 30 | –
25 | CC(=O)N1CCC(C(=O)N2CCC(N3CCN(C(=O)c4cc(-c5ccccc5)nc(-c5ccc6[nH]cc(C)c6c5)c4)CC3)CC2)CC1 | 36 | remaining at 0.25 h [2]: 72%
26 | CC(=O)N1CCC(C(=O)N2CCC(N3CCN(C(=O)c4cc(-c5ccccc5)nc(-c5ccc(CC(=O)O)cc5)c4)CC3)CC2)CC1 | 75 | –
27 | CC(=O)N1CCC(C(=O)N2CCC(N3CCN(C(=O)c4cc(-c5ccccc5)nc(-c5ccc6[nH]ccc6c5)c4)CC3)CC2)CC1 | 55 | remaining at 0.25 h [2]: 64%; Papp [1]: 46.5 ×10⁻⁶ cm/s
28 | CC(=O)N1CCC(C(=O)N2CCC(N3CCN(C(=O)c4cc(-c5ccc(F)cc5)nc(-c5ccc6[nH]ccc6c5)c4)CC3)CC2)CC1 | 48 | Papp [1]: 44.3 ×10⁻⁶ cm/s
29 | CC(=O)N1CCC(C(=O)N2CCC(N3CCN(C(=O)c4cc(-c5ccccc5)nc(-c5cccc(CO)c5)c4)CC3)CC2)CC1 | 47 | –
30 | CC(=O)N1CCC(C(=O)N2CCC(N3CCN(C(=O)c4cc(-c5ccccc5)nc(-c5ccc6cc[nH]c6c5)c4)CC3)CC2)CC1 | 47 | –
31 | CC(=O)N1CCC(C(=O)N2CCC(N3CCN(C(=O)c4cc(-c5ccccc5)nc(-c5ccc6[nH]c(C)c(C#N)c6c5)c4)CC3)CC2)CC1 | 9.7 | –
32 | CC(=O)N1CCC(C(=O)N2CCC(N3CCN(C(=O)c4cc(-c5ccc(C)c(F)c5)nc(-c5ccc6[nH]ccc6c5)c4)CC3)CC2)CC1 | 49 | –
33 | CC(=O)N1CCC(C(=O)N2CCC(N3CCN(C(=O)c4cc(-c5ccccc5)nc(-c5ccc6c(c5)cc(C)n6C)c4)CC3)CC2)CC1 | 117 | –
